Source: ChEMBL document CHEMBL1165965, “Synthesis and structure-activity relationships of 1,2,3,4-tetrahydropyrido[2,3-b]pyrazines as potent and selective inhibitors of the anaplastic lymphoma kinase” (Bioorg Med Chem, 2010)

Legend:
[1] = target: T1, Inhibitor of nuclear factor kappa-B kinase subunit epsilon (Homo sapiens) (UniProt Q14164); test: Inhibition of IKK-epsilon at 1 uM
T1 sequence (whole entry): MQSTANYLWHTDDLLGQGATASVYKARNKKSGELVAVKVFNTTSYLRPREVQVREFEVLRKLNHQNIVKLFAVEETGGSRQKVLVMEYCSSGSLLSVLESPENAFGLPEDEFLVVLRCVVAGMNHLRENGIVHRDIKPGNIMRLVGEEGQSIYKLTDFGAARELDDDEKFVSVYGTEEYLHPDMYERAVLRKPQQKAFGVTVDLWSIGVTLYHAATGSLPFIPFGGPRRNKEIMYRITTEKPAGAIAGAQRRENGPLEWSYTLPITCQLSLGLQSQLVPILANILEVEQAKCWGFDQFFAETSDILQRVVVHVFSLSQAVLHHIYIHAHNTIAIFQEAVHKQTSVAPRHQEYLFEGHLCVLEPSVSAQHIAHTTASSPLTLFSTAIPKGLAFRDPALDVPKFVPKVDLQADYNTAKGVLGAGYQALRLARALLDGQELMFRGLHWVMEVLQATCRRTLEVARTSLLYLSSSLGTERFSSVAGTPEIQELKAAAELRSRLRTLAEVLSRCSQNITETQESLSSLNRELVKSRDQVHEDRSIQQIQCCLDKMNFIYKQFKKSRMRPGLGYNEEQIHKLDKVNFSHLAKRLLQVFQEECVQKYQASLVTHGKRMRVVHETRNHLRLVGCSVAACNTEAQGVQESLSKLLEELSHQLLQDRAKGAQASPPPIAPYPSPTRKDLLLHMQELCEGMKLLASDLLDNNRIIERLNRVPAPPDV

[2] = target: Serine/threonine-protein kinase MARK1 (Homo sapiens) (UniProt Q9P0L2); test: Inhibition of MARK1 at 1 uM
How it was run: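 Kinase-panel screen using KINOMEscan technology, with 250–400 kinases per panel. Each compound was tested at a single concentration, and inhibition of each kinase was recorded. Selectivity was summarised as S(90), the fraction of kinases inhibited by more than 90%.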

[3] = target: Serine/threonine-protein kinase 38-like (Homo sapiens) (UniProt Q9Y2H1); test: Inhibition of NDR2 at 1 uM
[4] = target: Cyclin-dependent kinase 17 (Homo sapiens) (UniProt Q00537); test: Inhibition of PCTK2 at 1 uM
[5] = target: Protein-tyrosine kinase 6 (Homo sapiens) (UniProt Q13882); test: Inhibition of BRK at 1 uM
How it was run: (§1)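 Ambit KINOMEscan screen at a single concentration across a 250–400 kinase panel, recorded as percent inhibition. Selectivity was expressed as S(90), the fraction of kinases inhibited >90%.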

[6] = target: Calcium/calmodulin-dependent protein kinase type II subunit gamma (Homo sapiens) (UniProt Q13555); test: Inhibition of CAMK2G at 1 uM; how it was run: as §1
[7] = target: Cyclin-dependent kinase 2 (Homo sapiens) (UniProt P24941); test: Inhibition of CDK2 at 1 uM; how it was run: as §1
[8] = target: T2, Cyclin-G-associated kinase (Homo sapiens) (UniProt O14976); test: Inhibition of GAK at 1 uM
T2 sequence (whole entry): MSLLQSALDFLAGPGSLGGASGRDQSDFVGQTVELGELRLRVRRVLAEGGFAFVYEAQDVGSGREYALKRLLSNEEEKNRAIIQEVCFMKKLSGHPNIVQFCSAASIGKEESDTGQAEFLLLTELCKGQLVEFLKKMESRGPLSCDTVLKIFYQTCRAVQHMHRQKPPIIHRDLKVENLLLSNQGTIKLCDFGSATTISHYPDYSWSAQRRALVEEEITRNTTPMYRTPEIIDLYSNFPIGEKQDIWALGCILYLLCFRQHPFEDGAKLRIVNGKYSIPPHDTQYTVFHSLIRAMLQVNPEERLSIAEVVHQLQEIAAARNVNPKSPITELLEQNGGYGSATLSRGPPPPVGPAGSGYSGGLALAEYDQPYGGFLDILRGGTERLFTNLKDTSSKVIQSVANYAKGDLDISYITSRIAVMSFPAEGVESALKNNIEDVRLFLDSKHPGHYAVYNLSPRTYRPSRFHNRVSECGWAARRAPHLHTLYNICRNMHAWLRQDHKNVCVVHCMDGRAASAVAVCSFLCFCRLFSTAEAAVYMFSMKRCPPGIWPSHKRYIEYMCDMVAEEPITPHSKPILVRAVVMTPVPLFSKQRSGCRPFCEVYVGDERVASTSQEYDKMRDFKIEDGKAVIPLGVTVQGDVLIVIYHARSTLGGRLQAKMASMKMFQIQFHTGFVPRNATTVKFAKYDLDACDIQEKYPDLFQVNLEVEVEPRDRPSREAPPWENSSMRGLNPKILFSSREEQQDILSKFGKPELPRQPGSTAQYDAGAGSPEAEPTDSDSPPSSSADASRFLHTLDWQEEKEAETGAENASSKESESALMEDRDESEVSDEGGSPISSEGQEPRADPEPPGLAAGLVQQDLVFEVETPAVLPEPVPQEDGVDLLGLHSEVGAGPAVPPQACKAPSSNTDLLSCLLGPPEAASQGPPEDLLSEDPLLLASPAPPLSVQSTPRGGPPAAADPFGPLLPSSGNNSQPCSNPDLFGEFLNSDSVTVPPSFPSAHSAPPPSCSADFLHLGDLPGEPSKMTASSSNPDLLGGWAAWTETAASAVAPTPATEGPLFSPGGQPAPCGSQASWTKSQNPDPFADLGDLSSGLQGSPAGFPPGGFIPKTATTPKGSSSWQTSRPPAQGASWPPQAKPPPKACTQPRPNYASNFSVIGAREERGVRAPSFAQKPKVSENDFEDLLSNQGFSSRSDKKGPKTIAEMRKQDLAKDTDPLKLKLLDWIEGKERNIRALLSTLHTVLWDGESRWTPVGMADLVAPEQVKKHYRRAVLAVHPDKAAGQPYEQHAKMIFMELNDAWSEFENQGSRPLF
How it was run: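 Single-concentration screen on the Ambit KINOMEscan platform, run against a panel of 250–400 kinases. Per-kinase inhibition was also summarized as S(90), the fraction of kinases inhibited by more than 90%.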

Calcium/calmodulin-dependent protein kinase type II subunit gamma (Homo sapiens), sequence (Q13555 whole entry): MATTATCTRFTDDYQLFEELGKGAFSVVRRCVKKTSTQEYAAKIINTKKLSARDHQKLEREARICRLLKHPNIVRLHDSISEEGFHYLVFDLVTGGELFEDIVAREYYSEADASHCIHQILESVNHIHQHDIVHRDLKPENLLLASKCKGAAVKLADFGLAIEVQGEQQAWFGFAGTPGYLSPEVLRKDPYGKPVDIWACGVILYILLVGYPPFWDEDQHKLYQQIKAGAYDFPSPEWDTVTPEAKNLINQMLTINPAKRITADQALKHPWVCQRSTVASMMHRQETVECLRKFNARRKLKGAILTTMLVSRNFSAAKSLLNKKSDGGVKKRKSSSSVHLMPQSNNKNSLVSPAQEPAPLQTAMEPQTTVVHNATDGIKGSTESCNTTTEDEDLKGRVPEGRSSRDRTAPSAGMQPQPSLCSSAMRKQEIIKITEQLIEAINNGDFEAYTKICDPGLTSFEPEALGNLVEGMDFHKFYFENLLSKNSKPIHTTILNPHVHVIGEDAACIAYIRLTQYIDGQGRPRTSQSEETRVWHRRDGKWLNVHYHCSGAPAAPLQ
Serine/threonine-protein kinase MARK1 (Homo sapiens), sequence (Q9P0L2 whole entry, looked up): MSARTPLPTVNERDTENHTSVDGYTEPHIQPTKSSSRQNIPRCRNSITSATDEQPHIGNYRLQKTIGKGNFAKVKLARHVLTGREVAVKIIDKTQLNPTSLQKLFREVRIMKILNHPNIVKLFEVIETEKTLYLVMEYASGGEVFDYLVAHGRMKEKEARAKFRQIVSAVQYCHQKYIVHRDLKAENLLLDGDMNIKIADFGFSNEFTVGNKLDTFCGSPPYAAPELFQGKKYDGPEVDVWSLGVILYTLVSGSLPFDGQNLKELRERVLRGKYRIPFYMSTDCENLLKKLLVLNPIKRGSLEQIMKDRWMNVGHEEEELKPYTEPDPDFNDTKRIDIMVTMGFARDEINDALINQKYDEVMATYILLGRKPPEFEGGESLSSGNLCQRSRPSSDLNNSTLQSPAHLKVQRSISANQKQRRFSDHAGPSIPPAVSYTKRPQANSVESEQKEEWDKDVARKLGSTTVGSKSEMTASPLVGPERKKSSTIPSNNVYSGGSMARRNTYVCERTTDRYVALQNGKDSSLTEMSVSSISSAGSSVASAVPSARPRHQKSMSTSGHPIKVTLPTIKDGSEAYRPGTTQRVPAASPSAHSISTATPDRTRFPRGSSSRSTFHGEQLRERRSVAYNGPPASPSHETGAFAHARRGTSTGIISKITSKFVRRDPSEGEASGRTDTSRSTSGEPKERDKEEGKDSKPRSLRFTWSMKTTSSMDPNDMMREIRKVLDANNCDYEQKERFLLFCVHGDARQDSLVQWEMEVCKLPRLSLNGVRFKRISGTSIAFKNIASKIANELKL
Serine/threonine-protein kinase 38-like (Homo sapiens), sequence (Q9Y2H1 2-464 limits assumed): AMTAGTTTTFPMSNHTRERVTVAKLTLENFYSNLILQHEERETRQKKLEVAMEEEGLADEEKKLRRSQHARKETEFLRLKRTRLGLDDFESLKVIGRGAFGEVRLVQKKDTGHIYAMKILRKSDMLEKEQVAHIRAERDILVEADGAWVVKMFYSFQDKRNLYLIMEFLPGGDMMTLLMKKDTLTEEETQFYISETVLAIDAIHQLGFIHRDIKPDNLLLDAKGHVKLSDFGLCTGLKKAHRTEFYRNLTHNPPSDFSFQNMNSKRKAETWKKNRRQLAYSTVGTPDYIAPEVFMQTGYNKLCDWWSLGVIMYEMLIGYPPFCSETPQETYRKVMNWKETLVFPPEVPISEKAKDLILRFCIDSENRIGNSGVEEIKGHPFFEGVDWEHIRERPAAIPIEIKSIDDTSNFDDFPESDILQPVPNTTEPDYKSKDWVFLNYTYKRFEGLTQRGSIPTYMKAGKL
Protein-tyrosine kinase 6 (Homo sapiens), sequence (Q13882 whole entry, looked up): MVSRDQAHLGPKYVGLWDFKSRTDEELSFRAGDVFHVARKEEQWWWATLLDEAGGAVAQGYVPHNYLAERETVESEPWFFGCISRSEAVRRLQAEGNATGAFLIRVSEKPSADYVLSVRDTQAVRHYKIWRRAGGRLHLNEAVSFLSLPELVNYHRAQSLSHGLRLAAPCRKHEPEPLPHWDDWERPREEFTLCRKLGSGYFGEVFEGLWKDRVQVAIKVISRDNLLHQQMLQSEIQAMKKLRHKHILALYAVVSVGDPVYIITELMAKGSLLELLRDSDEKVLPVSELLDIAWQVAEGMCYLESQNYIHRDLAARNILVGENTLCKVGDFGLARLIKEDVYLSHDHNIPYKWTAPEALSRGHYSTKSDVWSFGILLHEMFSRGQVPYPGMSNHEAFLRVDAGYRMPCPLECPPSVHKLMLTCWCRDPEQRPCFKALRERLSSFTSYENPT
Cyclin-dependent kinase 17 (Homo sapiens), sequence (Q00537 whole entry, looked up): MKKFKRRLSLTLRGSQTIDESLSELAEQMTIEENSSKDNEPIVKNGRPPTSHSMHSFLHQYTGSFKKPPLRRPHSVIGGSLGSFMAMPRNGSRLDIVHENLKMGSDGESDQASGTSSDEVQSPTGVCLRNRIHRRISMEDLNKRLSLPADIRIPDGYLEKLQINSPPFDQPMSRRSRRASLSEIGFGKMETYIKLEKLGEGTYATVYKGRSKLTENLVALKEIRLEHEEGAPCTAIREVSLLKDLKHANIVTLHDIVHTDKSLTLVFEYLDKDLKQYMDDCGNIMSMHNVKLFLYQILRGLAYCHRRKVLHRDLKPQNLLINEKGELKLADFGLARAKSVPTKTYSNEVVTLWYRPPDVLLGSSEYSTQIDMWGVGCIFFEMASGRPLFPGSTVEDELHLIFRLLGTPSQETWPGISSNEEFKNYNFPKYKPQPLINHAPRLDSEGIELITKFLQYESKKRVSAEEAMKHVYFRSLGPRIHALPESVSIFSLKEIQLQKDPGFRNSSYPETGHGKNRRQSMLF

Row | inhibition [1] | inhibition [2] | inhibition [3] | inhibition [4] | inhibition [5] | inhibition [6] | inhibition [7] | inhibition [8] | Compound
1 | < 50% | < 50% | < 50% | < 50% | < 50% | < 50% | < 50% | < 50% | CC(=O)N1CCN(c2cc(-c3cnc4c(c3)N(Cc3cc(Cl)ccc3C(F)(F)F)CCN4)ccn2)CC1
2 |  | < 50% | < 50% |  | < 50% | < 50% | < 50% | 66.5% | O=C(O)c1ccc(-c2cnc3c(c2)N(Cc2cc(Cl)ccc2C(F)(F)F)CCN3)cc1
3 |  | < 50% | < 50% |  | < 50% | < 50% | < 50% | < 50% | O=C(c1ccc(-c2cnc3c(c2)N(Cc2cc(Cl)ccc2C(F)(F)F)CCN3)cc1)N1CCCCC1
4 | < 50% | < 50% | < 50% | < 50% | < 50% | < 50% | < 50% | < 50% | CN1CCN(c2ccc(-c3cnc4c(c3)N(Cc3cc(Cl)ccc3C(F)(F)F)CCN4)cn2)CC1
5 | < 50% | < 50% | < 50% | < 50% | < 50% | < 50% | < 50% | < 50% | CN1CCN(c2ccc(-c3cnc4c(c3)N(Cc3cc(F)ccc3F)CCN4)cn2)CC1
6 | < 50% | < 50% | < 50% | < 50% | < 50% | < 50% | < 50% | < 50% | CN1CCN(c2ccc(-c3cnc4c(c3)N(Cc3cc(Cl)ccc3Cl)CCN4)cn2)CC1
7 |  | < 50% | < 50% |  | < 50% | < 50% | < 50% | < 50% | COC1CCN(C(=O)c2ccc(-c3cnc4c(c3)N(Cc3cc(Cl)ccc3C(F)(F)F)CCN4)cc2)CC1
8 | < 50% | < 50% | < 50% | < 50% | < 50% | < 50% | < 50% | < 50% | CN1CCN(c2ccc(-c3cnc4c(c3)N(Cc3c(F)ccc(F)c3Cl)CCN4)cn2)CC1
9 | < 50% | < 50% | < 50% | < 50% | < 50% | < 50% | < 50% | < 50% | FC(F)(F)c1ccc(Cl)cc1CN1CCNc2ncc(-c3ccnc(N4CCNCC4)c3)cc21
10 |  | < 50% | < 50% |  | < 50% | < 50% | < 50% | < 50% | O=C(c1ccc(-c2cnc3c(c2)N(Cc2cc(Cl)ccc2C(F)(F)F)CCN3)cc1)N1CCC(N2CCCC2)CC1
